Screens (PubChem)
Rows were chosen to be rich in hits. Some 3.9% of all compounds tested hit in one or more screens of this group.
697 NFkB inh: inhibitors of the PMA/ionomycin-induced NF-kB reporter in 697 B cells. 697 B-cell NF-kB luciferase reporter, 16 h. inhibition, % at 4 µM. 330,000 tested, 0.33% active; in the data active means inhibition above about 35%
CHOP UPR activ: activators of apoptotic arm of unfolded protein response (CHOP); CHO-CHOP luciferase reporter, UPR activation, luminescence; percent of tunicamycin response over DMSO baseline; activation, % at 10 µM; 330,000 tested, 0.34% active;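 active means at 10 µM dose, activation of 40% or more, normalized to positive control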;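 further: 100% = tunicamycin at 10 µg/mL and 0% = DMSO alone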
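Test system: CHO-CHOP cells, stable luciferase reporter of PERK-eIF2a-CHOP signalling | Quantity: 500 CHO-CHOP cells per well | Buffer or medium: F12 plus 10% serum | Compound dosing: 10 µM single point, 0.5% DMSO | Schedule: 6 h compound treatment, 37 °C | Signal: Luciferase luminescence | Control set: Tunicamycin high control, DMSO low control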
XBP1 UPR activ: adaptive UPR (XBP1) activation; CHO-XBP1 luciferase reporter, IRE1-XBP1 UPR activation, luminescence; percent of tunicamycin response, DMSO as zero; 330,000 tested, 0.33% active; activation, % at 20 µM;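 active means versus positive control, 20 µM dose yields 30% or more activation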;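 further: 100% = tunicamycin at 10 µg/mL and 0% = DMSO only wells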
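Signal: luciferase luminescence; Assay system: CHO-XBP1 luciferase reporter cells; Amount: one thousand reporter cells per well; Dosing: 20 µM single concentration, DMSO 1%; Benchmarks: high control tunicamycin 10 µg/mL final, low control DMSO vehicle only; Schedule: 6 h compound exposure at 37 °C, 5% CO2; Evaluation: percent activation relative to tunicamycin reference.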
Jurkat NFkB inh: lowers PMA/ionomycin-induced NF-kB signal in Jurkat cells | PMA/ionomycin-induced NF-kB luciferase reporter, luminescence | AID 435003 | 330,000 tested, 0.53% active | inhibition, % at 4 µM; in the data active means inhibition above about 50%
Gli-Sufu block: blocks Gli-Sufu signaling in a luciferase reporter. Sufu-KO-LIGHT fibroblasts, Gli luciferase reporter luminescence. 340,000 tested, 0.74% active. AID 588413. inhibition, % at 5 µM;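 active means inhibition above about 55%, limit read from the data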;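 further: 0% = DMSO-treated cells and 100% = wells with medium but no cells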
CHOP inh: blocks CHOP induction under ER stress; CHO-K1 CHOP-promoter luciferase, tunicamycin-induced, 15-18 h; 220,000 tested, 3.8% active; inhibition, % at 10 µM;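 active means compounds that reduced the stress-induced luciferase reporter signal by more than about 70% of percent inhibition, limit read from the data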;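 further: 0% = tunicamycin plus vehicle and 100% = wells without tunicamycin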
UPR CHOP confirm: confirmation of apoptotic unfolded protein response (CHOP) activators; 1,000 tested, 64% active; activation, % at 10 µM; shares compounds with CHOP UPR activ; AID 463112; CHO-CHOP cells, CHOP-luciferase reporter luminescence; percent of tunicamycin response, DMSO as zero; in the data active means activation above about 33%;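 further: 0% = DMSO wells and 100% = tunicamycin 10 µg/mL wells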
An asterisk follows results filed as active; . = not tested or not shown.

SMILES	697 NFkB inh	CHOP UPR activ	XBP1 UPR activ	Jurkat NFkB inh	Gli-Sufu block	CHOP inh	UPR CHOP confirm
COc1c(O)cc(O)c2c(=O)cc(-c3ccccc3)oc12	-25.3	2.9	2.8	-13.7	-21.6	.	.
Cc1c(C(=O)Nc2ccc(F)cc2)oc2ccc(S(=O)(=O)N3CCCC3)cc12	2.7	-0.7	-1.5	-2.9	5.8	18.2	.
CN1CCN(c2ccc(NC(=O)c3ccc([N+](=O)[O-])o3)cc2Cl)CC1	-9.8	98.7*	0.3	25.3	-17.7	.	59.5*
COc1ccccc1-n1c(SCC(=O)NCC2CCCO2)nc2c([nH]c3ccccc32)c1=O (stereo not drawn)	-14.8	0.0	-2.2	1.6	9.0	.	.
O=C(Nc1csc([N+](=O)[O-])c1)Nc1c(Cl)cccc1Cl	24.3	-2.4	-1.6	17.9	6.3	2.5	.
CCOC(=O)C1(N(CC)CC)Sc2cc(C)ccc2NC1=O (stereo not drawn)	6.1	-0.5	-1.7	25.8	-9.3	.	.
CCOC(=O)c1ccc(N=C2C(=S)N(c3ccc(C(=O)OCC)cc3)C(=N)N2/N=C/c2ccccc2)cc1	-14.7	53.1*	10.3	-12.1	-2.5	43.4	36.7*
CC(C)[C@H](NC(=O)OC(C)(C)C)c1nnc(S(=O)(=O)Cc2c(F)cccc2Cl)o1	-24.2	133.9*	-4.6	-8.1	1.1	.	95.0*
Oc1ccc(/C=N/N(c2ccccc2)c2ccccc2)cc1O	-26.3	107.0*	8.6	8.9	1.4	.	32.6*
COC(=O)c1cc(S(=O)(=O)N2CCN(C(=O)c3ccco3)CC2)cn1C	-3.0	14.5	-1.0	7.5	6.6	.	.
COC(=O)C(=Cc1ccc(OCc2ccc([N+](=O)[O-])cc2)c(OC)c1)C(=O)OC	28.8	334.4*	4.0	-93.4	-19.7	-25.2	106.4*
Cc1ccc2c(COC(=O)C3CC(=O)N(c4ccc5c(c4)OCCO5)C3)cc(=O)oc2c1 (stereo not drawn)	-22.1	-1.5	-1.3	-2.7	3.2	.	.
COc1cc(NC(=O)COC(=O)CO/N=C(\C)c2ccc3c(c2)OCO3)cc(OC)c1OC	7.6	-1.9	-3.4	-7.3	0.6	.	.
CSc1ncccc1C(=O)OCC(=O)NCCCc1ccccc1	4.2	-0.1	-0.2	2.0	-1.4	.	.
Cc1cc(N/N=C/c2ccccc2[N+](=O)[O-])nc(-n2nc(C)cc2C)n1	-18.5	121.5*	12.1	5.5	-7.7	60.7	94.3*
COc1ccc(C(=O)Nc2ccc(N3CCN(Cc4ccccc4)CC3)cc2)cc1	-5.6	-0.9	-2.1	2.0	-4.9	-8.5	.
CC(=O)Nc1cc(C(=O)N2CCCC2)ccc1Sc1ccc(Cl)cc1	33.9	1.8	1.6	-11.6	0.3	17.1	.
Oc1ccc(/C=N/N=C/c2ccc(O)c(O)c2)cc1O	-97.2	66.7*	28.3	43.8	2.9	.	9.2
COc1ccc(OCCCC(=O)OCC(=O)Nc2ncc(Cl)cc2Cl)cc1	17.4	-0.5	1.0	-0.9	-0.9	.	.
COc1ccc(-c2cn3nc(SCC(=O)NCC4CCCO4)ccc3n2)cc1 (stereo not drawn)	-60.8	-0.9	-6.7	-57.6	-85.8	.	.
COc1ccccc1CNC(=O)OCc1nccnc1C(=O)Nc1ccc(Br)cn1	-33.4	1.9	3.2	-7.0	-10.1	.	.
CCCCN(C(=O)c1cc2ccccc2o1)c1c(N)n(CCCC)c(=O)[nH]c1=O	6.7	-0.4	1.6	-1.5	3.9	.	.
CC(C)C(=O)N1CCN(c2ccc(NC(=O)c3ccc([N+](=O)[O-])o3)cc2)CC1	-6.2	108.1*	-1.8	15.3	12.2	-19.7	71.3*
Cc1ccc(NC(=O)c2nc(S(=O)(=O)Cc3ccccc3C)ncc2Cl)cc1C	-93.0	236.6*	-10.4	20.8	2.6	.	169.6*
CC(=O)OCCCNc1cc(Sc2ccc(C)cc2)c2nonc2c1[N+](=O)[O-]	24.1	149.4*	-5.7	-11.3	1.5	109.3*	-10.6
N#C/C(=C(/O)c1ccc(Br)s1)c1nc2ccccc2[nH]1	-105.7	0.5	1.6	14.6	23.4	.	.
